Only some compounds are listed: those with a hit (about 3.1% of all), similar ones and a draw of the others.
ADAM10 inh: ADAM10 inhibition, QFRET primary screen | 370,000 compounds, 0.62% hits | recombinant ADAM10, EDANS/DABCYL FRET peptide cleavage, 3 h | AID 720582 | inhibition, % at 7 µM | O14672;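 active = inhibition above a per-campaign cutoff equal to the mean of compounds falling between control-based bounds plus 3 SD, cut at about 20% in these data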;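 note: 0% = DMSO wells while the 100% control is not disclosed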
MPTP block: permeability transition pore inhibition | AID 602449 | inhibition, % at 10 µM | 360,000 compounds, 1.4% hits | isolated mouse mitochondria, Ca2+ swelling absorbance, 30 min;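 active = inhibition of 50% or more, scaled per plate between neutral and stimulator controls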;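 note: 0% = DMSO wells given calcium and 100% = 1 mM EGTA wells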
ADAM17 inh: ADAM17 inhibition, QFRET primary screen; P78536; recombinant ADAM17, EDANS/DABCYL FRET peptide cleavage; inhibition, % at 6.95 µM; 370,000 compounds, 0.83% hits; AID 720648;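 active = inhibition above the mean of compounds lying between control limits plus 3 SD, set per campaign, cut at about 8.5% in these data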;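 note: 0% = DMSO-only wells as the low control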
Target sequence (P78536 215-824 limits assumed): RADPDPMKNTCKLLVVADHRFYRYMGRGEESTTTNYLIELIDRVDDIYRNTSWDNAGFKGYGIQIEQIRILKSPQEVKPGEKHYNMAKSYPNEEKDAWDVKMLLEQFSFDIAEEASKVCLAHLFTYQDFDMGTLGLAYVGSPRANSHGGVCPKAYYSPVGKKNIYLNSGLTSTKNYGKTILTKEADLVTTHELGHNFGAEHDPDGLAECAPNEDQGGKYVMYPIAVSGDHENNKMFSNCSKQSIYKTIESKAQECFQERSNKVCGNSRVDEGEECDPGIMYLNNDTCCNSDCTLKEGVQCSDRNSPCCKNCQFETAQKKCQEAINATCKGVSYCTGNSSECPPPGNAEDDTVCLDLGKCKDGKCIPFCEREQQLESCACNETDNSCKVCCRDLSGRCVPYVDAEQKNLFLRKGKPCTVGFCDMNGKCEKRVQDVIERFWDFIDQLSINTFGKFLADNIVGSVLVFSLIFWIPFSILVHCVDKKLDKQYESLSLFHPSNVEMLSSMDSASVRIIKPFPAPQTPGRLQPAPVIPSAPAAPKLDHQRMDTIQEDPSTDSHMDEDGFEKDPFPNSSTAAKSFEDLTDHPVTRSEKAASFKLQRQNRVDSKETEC
Lipid droplet: hepatic lipid droplet formation modulation; AML12 mouse hepatocytes, oleate lipid droplets, BODIPY imaging; inhibition, % at 6.5 µM; 240,000 compounds, 0.4% hits;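 active = lipid droplet intensity inhibited by at least 50%, with more than 500 cells counted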
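Technique: fluorescence imaging, 20x objective, two fields per well / Assay system: AML12 hepatocytes (mouse) / Measure: % inhibition of lipid droplet signal / Doses: 6.5 µM single-point dosing / Incubation: overnight exposure / Reagent: 100 µM oleic acid challenge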
aDG glyco up: alpha-DG glycosylation activation | Pro5-aDG cells, alpha-DG glycosylation AlphaScreen (IIH6); 0% Pro5, 100% B10-LARGE cell signal | activation, % at 10 µM | 360,000 compounds, 0.22% hits;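 active = activation of at least 8% versus controls, or a plate z-score of at least 8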;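 note: Pro5 are CHO cells carrying HIG-tagged alpha-DG that lacks glycosylation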
V-ATPase pHluor: alters yeast V-ATPase proton transport | response, % at 10 µM | S. cerevisiae, pHLuorin cytosolic pH fluorescence | 350,000 compounds, 0.37% hits; in the data active = response mostly above about 7.3%, no sharp cut-off; inactive = mostly below about 5.4%; note: actives read high
MPTP counter: membrane potential counter-screen of mitochondrial pore inhibitors; 5,000 compounds, 78% hits; isolated mitochondria, Rhodamine 123 fluorescence; inhibition, % at 10 µM; shares compounds with MPTP block; in the data active = inhibition above about 22%;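 note: 0% = DMSO vehicle and 100% = positive control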
MPTP swell DR: MPTP inhibition, dose response swelling confirmation | shares compounds with MPTP block | isolated mitochondria swelling, absorbance | IC50, µM | 780 compounds, 58% hits; in the data active = IC50 below about 20 µM
MPTP cs DR: MPTP inhibitor counter-screen activity, dose response. 780 compounds, 49% hits. shares compounds with MPTP block. isolated mitochondria counterscreen, fluorescence read-out. IC50, µM; in the data active = IC50 below about 80 µM
* hit, by the source's call.

`COc1cc(CNCCO)cc(Cl)c1OCc1ccc(Cl)cc1Cl` gave ADAM10 inh 5, MPTP block 97*, ADAM17 inh 4, Lipid droplet 16, aDG glyco up -1, V-ATPase pHluor 3 and MPTP counter -12.
`CC(=O)Nc1sc2c(c1-c1nc3ccccc3s1)CNC2` gave ADAM10 inh -98 and ADAM17 inh -31.
`COc1cccc(C(C)NC(=O)Nc2cccc(C(F)(F)F)c2)c1` (stereo unspecified) gave ADAM10 inh 11, MPTP block 96*, ADAM17 inh 8, aDG glyco up 0, V-ATPase pHluor 2 and MPTP counter 102*.
For Cc1ccc(NC(=O)C(C)OC(=O)c2ccc(NS(=O)(=O)c3ccc(F)c(F)c3)cc2)cc1 (stereo unspecified) the results were ADAM10 inh 11, MPTP block 20, ADAM17 inh 2, Lipid droplet 26, aDG glyco up 0 and V-ATPase pHluor -1.
CCn1c(SCC(=O)N2CCc3ccccc32)nc2c(c1=O)SC(C)C2 (stereo unspecified) was read as MPTP block -1, Lipid droplet -19 and aDG glyco up 0.
CCCCC[C@@H](C)N1C[C@H](COCc2ccccc2)Oc2cc(N3CCC[C@H]3CO)ccc2S1(=O)=O was read as ADAM10 inh -2, MPTP block 4, ADAM17 inh -1 and aDG glyco up 0.
Screening CCNC(=S)NNC(=O)c1cnccn1 returned ADAM10 inh -1 and ADAM17 inh 1.
Screening O=C(NNC(=S)Nc1ccc(Cl)c(Cl)c1)c1cccc([N+](=O)[O-])c1 returned ADAM10 inh 13, MPTP block 70*, ADAM17 inh 6, Lipid droplet 7, aDG glyco up 0, V-ATPase pHluor -2 and MPTP counter 52*.
`O=C(CSc1ncnc2c1cnn2-c1ccccc1)Nc1ccc2c(c1)OCO2` gave ADAM10 inh 1, MPTP block 67*, ADAM17 inh -5, aDG glyco up 2, V-ATPase pHluor 2, MPTP counter 9, MPTP swell DR 5.2* and MPTP cs DR 6.4*.
For CCOc1ccc(OCCC(=O)Nc2ccc3c(c2)OCO3)cc1 the results were ADAM10 inh -8, MPTP block -1, ADAM17 inh 0, aDG glyco up 0 and V-ATPase pHluor -1.
`O=C(CSc1ncnc2ccccc12)Nc1ccc2c(c1)OCO2` gave ADAM10 inh -13, MPTP block -2, ADAM17 inh -5, Lipid droplet -42, aDG glyco up 0 and V-ATPase pHluor 0.
COC(=O)C1CN(Cc2ccccc2)CCS(=O)(=O)N1Cc1ccc(C(F)(F)F)cc1 (stereo unspecified) was read as ADAM10 inh -1 and ADAM17 inh -1.
O=C(NCc1ccco1)C1CCCN(S(=O)(=O)c2ccc([N+](=O)[O-])cc2)C1 (stereo unspecified) was read as ADAM10 inh -1 and ADAM17 inh 1.
CC1(C)CC(=O)C2=C(C1)c1c(ccc3ccccc13)NC2c1cc([N+](=O)[O-])cc([N+](=O)[O-])c1O (stereo unspecified) was read as ADAM10 inh 9, MPTP block 73*, ADAM17 inh 3, Lipid droplet 0, aDG glyco up 0, V-ATPase pHluor 5 and MPTP counter 57*.
CN(CCc1ccccn1)C(=O)c1ccc2c(c1)ncn2C1CCCCC1 was read as ADAM10 inh -3 and ADAM17 inh -2.
`Cc1ccccc1CS(=O)(=O)c1nnc([C@H](CC(C)C)NC(=O)OC(C)(C)C)o1` gave ADAM10 inh 2, MPTP block 75*, ADAM17 inh 1, aDG glyco up 0, V-ATPase pHluor 0 and MPTP counter -3.
CC(OCCN1CCCC1)(c1ccc(F)cc1)c1ccc(F)cc1 was read as ADAM10 inh -2, MPTP block 76*, ADAM17 inh 0, Lipid droplet -21, aDG glyco up 0, V-ATPase pHluor 1, MPTP counter -2, MPTP swell DR inactive and MPTP cs DR >80.
`COC(=O)C1CN(Cc2ccc(OC)cc2)CCS(=O)(=O)N1Cc1ccc(F)cc1` (stereo unspecified) gave ADAM10 inh 6 and ADAM17 inh -1.
Screening N#C/C(=N/Nc1ccc(OC(F)(F)F)cc1)C(N)=S returned ADAM10 inh 4, MPTP block 83*, ADAM17 inh 0, Lipid droplet -20, aDG glyco up 0, V-ATPase pHluor 0 and MPTP counter 87*.
For CCOC(=O)Cn1c(=N)n(CCOc2ccc3ccccc3c2)c2ccccc21 the results were ADAM10 inh -1, MPTP block 91*, ADAM17 inh -6, Lipid droplet -32, aDG glyco up 1, V-ATPase pHluor 3, MPTP counter 0, MPTP swell DR 4* and MPTP cs DR 26*.
`CC(C)N1Cc2nnn(Cc3ccccc3)c2-c2cc(F)ccc2S1(=O)=O` gave ADAM10 inh 6 and ADAM17 inh 0.
For O=C(C1CCCN(S(=O)(=O)c2ccc(F)cc2)C1)N1CCN(Cc2ccccc2)CC1 (stereo unspecified) the results were ADAM10 inh 6 and ADAM17 inh -1.
CCOc1ccc(NC(=S)Nc2ccc(C)c([N+](=O)[O-])c2)cc1 was read as ADAM10 inh 14, MPTP block 86*, ADAM17 inh 3, Lipid droplet 10, aDG glyco up 0, V-ATPase pHluor -3 and MPTP counter 90*.
Screening O=C(NCc1ccco1)Nc1ccc(OC(F)(F)F)cc1 returned ADAM10 inh 8, MPTP block 52*, ADAM17 inh -3, Lipid droplet 0, aDG glyco up 0, V-ATPase pHluor 0 and MPTP counter 80*.
`CC(C)c1cccc(C(C)C)c1NC(=S)Nc1cccc(Cl)c1` gave ADAM10 inh -7, MPTP block 88*, ADAM17 inh 2, Lipid droplet 4, aDG glyco up 0, V-ATPase pHluor 6 and MPTP counter 90*.
`C=C1CCC2C(C)(C)CCC[C@]2(C)[C@H]1CC1=C(O)C(=O)C(CO)=CC1=O` (stereo partly specified) gave ADAM10 inh 6 and ADAM17 inh -4.
For O=C(Nc1cccs1)Nc1ccc(Br)cc1F the results were ADAM10 inh 5, MPTP block 82*, ADAM17 inh 4, Lipid droplet -24, aDG glyco up 1, V-ATPase pHluor 14 and MPTP counter 80*.

Screening results as filed in PubChem BioAssay.
